Measurements from publication PMC8992012 (Bioorganic & medicinal chemistry, 2021).

system: NF-κB; assay: NF-κB activation using THP1-Blue NF-κB cells; assay type: cell-based, human; details: Homo sapiens, 20 h, read-out: NF-κB SEAP Compound alone % Activation
In short: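 THP1-Blue NF-κB cells carry a stably integrated NF-κB-inducible SEAP. They were plated at 10^5 cells/well in RPMI with 10% FBS, penicillin, streptomycin and Normocin, then treated for 20 h with 5 μM test compound (0.5% DMSO final), alone or with LPS at 10 ng/mL. Supernatant SEAP was read colorimetrically at 630 nm. Signals were two-point normalized: baseline (vehicle or LPS) 100%, reference hit 200%.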

SMILES | activation at 5 µM [%]
CCCc1csc(NC(=O)c2ccc(S(=O)(=O)N3CCCCC3)cc2)n1 [Compound 12i, 4-(piperidin-1-ylsulfonyl)-N-(4-propylthiazol-2-yl)benzamide] | 100
Cc1csc(NC(=O)c2ccc(S(=O)(=O)N3CCCCC3)cc2)n1 [Compound 12g, N-(4-methylthiazol-2-yl)-4-(piperidin-1-ylsulfonyl)benzamide] | 100
CCc1csc(NC(=O)c2ccc(S(=O)(=O)N3CCCCC3)cc2)n1 [Compound 12h, N-(4-ethylthiazol-2-yl)-4-(piperidin-1-ylsulfonyl)benzamide] | 100
CCCN1CCN(S(=O)(=O)c2ccc(C(=O)Nc3nc(-c4cc(C)ccc4C)cs3)cc2)CC1 [Compound 54k, N-(4-(2,5-dimethylphenyl)thiazol-2-yl)-4-((4-propylpiperazin-1-yl)sulfonyl)benzamide] | 100
Cc1ccc(C)c(-c2csc(NC(=O)c3ccc(S(=O)(=O)NC4CCCCC4)cc3)n2)c1 [Compound 54e, 4-(N-cyclohexylsulfamoyl)-N-(4-(2,5-dimethylphenyl)thiazol-2-yl)benzamide] | 100
Cc1ccc(C)c(-c2csc(NC(=O)c3cccc(C(=O)N4CCCCC4)c3)n2)c1 [Compound 45d, N-(4-(2,5-dimethylphenyl)thiazol-2-yl)-3-(piperidine-1-carbonyl)benzamide] | 100

same assay, conditions: compound alone, 5 μM, 20h

SMILES | NF-κB activity (in words, SAR text to Table 1)
Cc1ccc(C)c(-c2csc(N(C)C(=O)c3ccc(S(=O)(=O)N4CCCCC4)cc3)n2)c1 [Compound 34c, N-(4-(2,5-dimethylphenyl)thiazol-2-yl)-N-methyl-4-(piperidin-1-ylsulfonyl)benzamide] | inactive
Cc1ccc(C)c(-c2csc(NC(=O)c3ccc(S(=O)(=O)N4CCCCC4)c(Cl)c3)n2)c1 [Compound 42d, 3-chloro-N-(4-(2,5-dimethylphenyl)thiazol-2-yl)-4-(piperidin-1-ylsulfonyl)benzamide] | retained NF-κB activity
Cc1ccc(C)c(-c2ccc(NC(=O)c3ccc(S(=O)(=O)N4CCCCC4)cc3)cn2)c1 [Compound 18d, N-(6-(2,5-dimethylphenyl)pyridin-3-yl)-4-(piperidin-1-ylsulfonyl)benzamide] | none of these molecules that replaced the thiazole functionality was active
Cc1ccc(C)c(-c2csc(NC(=O)c3ccc(S(=O)(=O)N4CCCCC4)cn3)n2)c1 [Compound 42a, N-(4-(2,5-dimethylphenyl)thiazol-2-yl)-5-(piperidin-1-ylsulfonyl)picolinamide] | loss of activity
CCCC#Cc1sc(NC(=O)c2ccc(S(=O)(=O)N3CCC(CCC)CC3)cc2)nc1-c1cc(C)ccc1Br [Compound 61, N-(4-(2-bromo-5-methylphenyl)-5-(pent-1-yn-1-yl)thiazol-2-yl)-4-((4-propylpiperidin-1-yl)sulfonyl)benzamide] | significant loss of activity
COc1cc(S(=O)(=O)N2CCCCC2)ccc1C(=O)Nc1nc(-c2cc(C)ccc2C)cs1 [Compound 42j, N-(4-(2,5-dimethylphenyl)thiazol-2-yl)-2-methoxy-4-(piperidin-1-ylsulfonyl)benzamide] | significantly dropped
CCCC1CCN(S(=O)(=O)c2ccc(C(=O)Nc3nc(-c4cc(C)ccc4Br)cs3)cc2)CC1 [Compound 55, N-(4-(2-bromo-5-methylphenyl)thiazol-2-yl)-4-((4-propylpiperidin-1-yl)sulfonyl)benzamide] | retained NF-κB activity
Cc1ccc(C)c(-c2c[nH]c(NC(=O)c3ccc(S(=O)(=O)N4CCCCC4)cc3)n2)c1 [Compound 18a, N-(4-(2,5-dimethylphenyl)-1H-imidazol-2-yl)-4-(piperidin-1-ylsulfonyl)benzamide] | none of these molecules that replaced the thiazole functionality was active
Cc1ccc(C)c(-c2csc(NC(=O)c3ccc(S(=O)(=O)N4CCCCC4)c(N)c3)n2)c1 [Compound 42k, 3-amino-N-(4-(2,5-dimethylphenyl)thiazol-2-yl)-4-(piperidin-1-ylsulfonyl)benzamide] | decline in activity
Cc1ccc(C)c(-c2nc(NC(=O)c3ccc(S(=O)(=O)N4CCCCC4)cc3)sc2-c2ccccc2)c1 [Compound 18i, N-(4-(2,5-dimethylphenyl)-5-phenylthiazol-2-yl)-4-(piperidin-1-ylsulfonyl)benzamide] | completely inactive
Cc1cc(C)cc(-c2csc(NC(=O)c3ccc(S(=O)(=O)N4CCCCC4)cc3)n2)c1 [Compound 12o, N-(4-(3,5-dimethylphenyl)thiazol-2-yl)-4-(piperidin-1-ylsulfonyl)benzamide] | inactive
C#Cc1ccc(C)c(-c2csc(NC(=O)c3ccc(S(=O)(=O)N4CCCCC4)cc3)n2)c1 [Compound 12t, N-(4-(5-ethynyl-2-methylphenyl)thiazol-2-yl)-4-(piperidin-1-ylsulfonyl)benzamide] | inactive
Cc1ccc(C)c(-c2csc(NC(=O)c3ccc(S(=O)(=O)N4CCCCC4)c(Br)c3)n2)c1 [Compound 42e, 3-bromo-N-(4-(2,5-dimethylphenyl)thiazol-2-yl)-4-(piperidin-1-ylsulfonyl)benzamide] | retained NF-κB activity
CCCC#Cc1sc(NC(=O)c2ccc(S(=O)(=O)N3CCC(CCC)CC3)cc2)nc1-c1cc(C)ccc1C [Compound 57, N-(4-(2,5-dimethylphenyl)-5-(pent-1-yn-1-yl)thiazol-2-yl)-4-((4-propylpiperidin-1-yl)sulfonyl)benzamide] | significant loss of activity
CCCN(CC)S(=O)(=O)c1ccc(C(=O)Nc2nc(-c3cc(C)ccc3C)cs2)cc1 [Compound 54a, N-(4-(2,5-dimethylphenyl)thiazol-2-yl)-4-(N-ethyl-N-propylsulfamoyl)benzamide] | active
CCCc1csc(NC(=O)c2ccc(S(=O)(=O)N3CCCCC3)cc2)n1 [Compound 12i, 4-(piperidin-1-ylsulfonyl)-N-(4-propylthiazol-2-yl)benzamide] | None of these molecules had any NF-κB activity
Cc1ccc(C)c(-c2csc(NC(=O)c3ccc(S(=O)(=O)N4CCCCC4)s3)n2)c1 [Compound 42c, N-(4-(2,5-dimethylphenyl)thiazol-2-yl)-5-(piperidin-1-ylsulfonyl)thiophene-2-carboxamide] | loss of activity
Cc1csc(NC(=O)c2ccc(S(=O)(=O)N3CCCCC3)cc2)n1 [Compound 12g, N-(4-methylthiazol-2-yl)-4-(piperidin-1-ylsulfonyl)benzamide] | None of these molecules had any NF-κB activity
Cc1ccc(C)c(-c2ccc(NC(=O)c3ccc(S(=O)(=O)N4CCCCC4)cc3)nc2)c1 [Compound 18c, N-(5-(2,5-dimethylphenyl)pyridin-2-yl)-4-(piperidin-1-ylsulfonyl)benzamide] | none of these molecules that replaced the thiazole functionality was active
CCCC#Cc1sc(NC(=O)c2ccc(S(=O)(=O)N3CCCCC3)cc2)nc1-c1cc(C)ccc1Br [Compound 60, N-(4-(2-bromo-5-methylphenyl)-5-(pent-1-yn-1-yl)thiazol-2-yl)-4-(piperidin-1-ylsulfonyl)benzamide] | retained NF-κB activity
Cc1ccc(C)c(-c2csc(NC(=O)c3ccc(C(=O)N4CCCCC4)cc3)n2)c1 [Compound 45c, N-(4-(2,5-dimethylphenyl)thiazol-2-yl)-4-(piperidine-1-carbonyl)benzamide] | none of these modifications at site E was tolerated
CCc1csc(NC(=O)c2ccc(S(=O)(=O)N3CCCCC3)cc2)n1 [Compound 12h, N-(4-ethylthiazol-2-yl)-4-(piperidin-1-ylsulfonyl)benzamide] | None of these molecules had any NF-κB activity
CCCN1CCN(S(=O)(=O)c2ccc(C(=O)Nc3nc(-c4cc(C)ccc4C)cs3)cc2)CC1 [Compound 54k, N-(4-(2,5-dimethylphenyl)thiazol-2-yl)-4-((4-propylpiperazin-1-yl)sulfonyl)benzamide] | inactive
Cc1ccc2c(c1)-c1nc(NC(=O)c3ccc(S(=O)(=O)N4CCCCC4)cc3)sc1CC2 [Compound 12s, N-(8-methyl-4,5-dihydronaphtho[1,2-d]thiazol-2-yl)-4-(piperidin-1-ylsulfonyl)benzamide] | weakly active
Cc1ccc(C)c(-c2csc(NC(=O)c3ccc(S(=O)(=O)NC4CCCCC4)cc3)n2)c1 [Compound 54e, 4-(N-cyclohexylsulfamoyl)-N-(4-(2,5-dimethylphenyl)thiazol-2-yl)benzamide] | inactive
CCC#Cc1sc(NC(=O)c2ccc(S(=O)(=O)N3CCCCC3)cc2)nc1-c1cc(C)ccc1C [Compound 18p, N-(5-(but-1-yn-1-yl)-4-(2,5-dimethylphenyl)thiazol-2-yl)-4-(piperidin-1-ylsulfonyl)benzamide] | very potent
COc1cc(C(=O)Nc2nc(-c3cc(C)ccc3C)cs2)ccc1S(=O)(=O)N1CCCCC1 [Compound 42g, N-(4-(2,5-dimethylphenyl)thiazol-2-yl)-3-methoxy-4-(piperidin-1-ylsulfonyl)benzamide] | decline in activity
Cc1ccc(C)c(-c2csc(NC(=O)c3cccc(C(=O)N4CCCCC4)c3)n2)c1 [Compound 45d, N-(4-(2,5-dimethylphenyl)thiazol-2-yl)-3-(piperidine-1-carbonyl)benzamide] | none of these modifications at site E was tolerated
Cc1ccc2c(c1)-c1nc(NC(=O)c3ccc(S(=O)(=O)N4CCCCC4)cc3)sc1C2 [Compound 12r, N-(5-methyl-8H-indeno[1,2-d]thiazol-2-yl)-4-(piperidin-1-ylsulfonyl)benzamide] | weakly active
Cc1ccc(C)c(Cc2csc(NC(=O)c3ccc(S(=O)(=O)N4CCCCC4)cc3)n2)c1 [Compound 12f, N-(4-(2,5-dimethylbenzyl)thiazol-2-yl)-4-(piperidin-1-ylsulfonyl)benzamide] | inactive

same assay, conditions: in presence of LPS, compared to compound 1

SMILES | NF-κB induction in the presence of LPS (in words, Fig. 6)
C#CC1CCN(S(=O)(=O)c2ccc(C(=O)Nc3nc(-c4cc(N=[N+]=[N-])ccc4C)cs3)cc2)CC1 [Compound 69, N-(4-(5-azido-2-methylphenyl)thiazol-2-yl)-4-((4-ethynylpiperidin-1-yl)sulfonyl)benzamide] | perfect overlapping dose-response curve
Cc1ccc(N=[N+]=[N-])c(-c2csc(NC(=O)c3ccc(S(=O)(=O)N4CCCCC4)cc3)n2)c1 [Compound 66, N-(4-(2-azido-5-methylphenyl)thiazol-2-yl)-4-(piperidin-1-ylsulfonyl)benzamide] | inactive
